# Measurements from different studies.
# Lines come from different studies, so protocols differ.
Compound,target,assay,conditions,quantity,value
C#Cc1n[nH]c2c(-c3cn(C(C)c4ccccn4)c(=O)[nH]c3=O)cc(F)cc12 (stereo not drawn),"Epidermal growth factor receptor (EGFR, Homo sapiens, UniProt P00533, L858R/T790M)","enzyme activity, inhibitor",1 µM,inhibition,-1.7%
Nc1ncc(-c2nc(N3CCOCC3)nc(N3CCOCC3)n2)c(C(F)F)n1,"Microtubule-associated serine/threonine-protein kinase 1 (MAST1, Homo sapiens, UniProt Q9Y2H9)","binding, competition with immobilised ligand",10 µM,remaining binding,90%
Cn1cc(-c2cc(F)cc(N3CCn4c(cc5c4CCCC5)C3=O)c2CO)cc(Nc2ccc(N3CCN(C4COC4)CC3)cn2)c1=O,"Protein kinase C delta type (PRKCD, Homo sapiens, UniProt Q05655)","enzyme activity, inhibitor",0.1 µM,inhibition,2%
Brc1cc2c(N3CCNCC3)nccn2c1,"Beta-secretase 1 (BACE1, Homo sapiens, UniProt P56817)","thermal stability, DSF","2.1 mM, pH 5.4",ΔTm,-0.27 °C
Nc1cccc(-c2nsc(=O)o2)c1,"Proteasome Macropain subunit MB1 (PSMB5, Homo sapiens, UniProt P28074)","enzyme activity, inhibitor",,kinact/KI,7.2 M⁻¹ s⁻¹
CC[C@H](C)[C@H](NC(=O)[C@H](CO)NC(=O)[C@@H](N)CCCCN)C(=O)N[C@H](C(=O)N[C@@H](CC(N)=O)C(=O)N[C@@H](Cc1ccccc1)C(=O)N[C@@H](CCC(=O)O)C(=O)N[C@@H](CCCCN)C(=O)N[C@@H](CC(C)C)C(=O)O)[C@@H](C)CC,"Endoplasmic reticulum aminopeptidase 2 (ERAP2, Homo sapiens, UniProt Q6P179)","enzyme activity, substrate, mass spectrometry",,Km,12.3 µM
CCN(CC)CCCC[C@H](NC(=O)[C@H](CC(C)C)NC(=O)[C@H](C)NC(=O)[C@H](Cc1ccccc1)NC(=O)c1ccc(C(C)(C)C)cc1)C(=O)N[C@@H](CO)C(=O)OC,"SWI/SNF-related matrix-associated actin-dependent regulator of chromatin subfamily A member 2 (SMARCA2, Homo sapiens, UniProt P51531)","thermal stability, DSF",25 µM,ΔTm,0.14 °C
COc1ncccc1-c1cnn2ccc(N3CCN(C(=O)OC(C)C)CC3)nc12,"Ribosomal protein S6 kinase alpha-2, C-terminal kinase domain (RPS6KA2, Homo sapiens, UniProt Q15349)","binding, competition with immobilised ligand",1 µM,remaining binding,83%
Cc1nn(C)cc1-c1nc2c(N3CCN(Cc4ccc(Cl)cc4)CC3)c(Cl)cnc2[nH]1,"Serine/threonine-protein kinase Nek5 (NEK5, Homo sapiens, UniProt Q6P3R8)","binding, competition with immobilised ligand",1 µM,remaining binding,23%
